Experimental data from ChEMBL document CHEMBL5724801, “EUbOPEN Chemogenomics Library - Multiplex” (2024).
“And” between values parts separate entries of the source, which are not always exact repeats. Identical values can stand only once.

Tested on: U2OS
Assay: Multiplex assay against U2OS
Type: toxicity, cell-based
Conditions: human
Outline: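 Live cells were stained at seeding with Hoechst33342, BioTracker Green Microtubule Cytoskeleton Dye, MitoTracker Red and Annexin V Alexa Fluor 680. Following compound addition, they were imaged on a CQ1 microscope at 37°C and 5% CO2 and gated by CellPathfinder machine learning into Hoechst high-intensity objects or normal cells, with normal cells split into healthy, pyknosed or fragmented nuclei and pyknosed cells into mitotic or apoptotic. Tubulin, mitochondrial-mass and membrane-permeability phenotypes are per cents of healthy-nucleus cells.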

[1] = 12 h, 1 µM, compound concentration 1 uM
[2] = 12 h, 10 µM, compound concentration 10 uM
[3] = 24 h, 1 µM, compound concentration 1 uM
[4] = 24 h, 10 µM, compound concentration 10 uM
[5] = 48 h, 1 µM, compound concentration 1 uM
[6] = 48 h, 10 µM, compound concentration 10 uM

COc1cc(OC2CCN(C(C)=O)CC2)ccc1C(=O)N1CCC(N2C(=O)OCc3ccccc32)CC1
Population Apoptotic (%) [1]: 50% and 66% | Population Fragmented Nuclei (%) [1]: 22% and 20% | Population Healthy Nuclei (%) [1]: 67% and 69% | Population Hoechst High Intensity Objects (%) [1]: 0% | Population Membrane Permeable-Phenotype (%) [1]: 5% and 11% | Population Mitochondria Different-Phenotype (%) [1]: 3% and 7% | Population Mitotic Cells (%) [1]: 50% and 33% | Population Normal (%) [1]: 99% | Population Pyknosed Nuclei (%) [1]: 9% | Population Tubulin-Different-Phenotype (%) [1]: 3% and 8% | Total Cell Count [1]: 233 and 130 | Population Apoptotic (%) [2]: 72% and 87% | Population Fragmented Nuclei (%) [2]: 23% and 13% | Population Healthy Nuclei (%) [2]: 62% and 77% | Population Hoechst High Intensity Objects (%) [2]: 6% and 1% | Population Membrane Permeable-Phenotype (%) [2]: 18% and 21% | Population Mitochondria Different-Phenotype (%) [2]: 6% and 10% | Population Mitotic Cells (%) [2]: 27% and 12% | Population Normal (%) [2]: 93% and 98% | Population Pyknosed Nuclei (%) [2]: 13% and 9% | Population Tubulin-Different-Phenotype (%) [2]: 12% and 13% | Total Cell Count [2]: 228 and 85 | Population Apoptotic (%) [3]: 82% and 76% | Population Fragmented Nuclei (%) [3]: 20% and 22% | Population Healthy Nuclei (%) [3]: 71% and 68% | Population Hoechst High Intensity Objects (%) [3]: 1% | Population Membrane Permeable-Phenotype (%) [3]: 3% and 7% | Population Mitochondria Different-Phenotype (%) [3]: 2% and 5% | Population Mitotic Cells (%) [3]: 17% and 23% | Population Normal (%) [3]: 98% | Population Pyknosed Nuclei (%) [3]: 8% | Population Tubulin-Different-Phenotype (%) [3]: 2% and 3% | Total Cell Count [3]: 288 and 163 | Population Apoptotic (%) [4]: 81% and 71% | Population Fragmented Nuclei (%) [4]: 21% and 12% | Population Healthy Nuclei (%) [4]: 60% and 80% | Population Hoechst High Intensity Objects (%) [4]: 5% and 2% | Population Membrane Permeable-Phenotype (%) [4]: 9% and 10% | Population Mitochondria Different-Phenotype (%) [4]: 9% and 3% | Population Mitotic Cells (%) [4]: 18% and 28% | Population Normal (%) [4]: 94% and 97% | Population Pyknosed Nuclei (%) [4]: 18% and 7% | Population Tubulin-Different-Phenotype (%) [4]: 4% and 6% | Total Cell Count [4]: 250 and 99 | Population Apoptotic (%) [5]: 80% and 65% | Population Fragmented Nuclei (%) [5]: 17% and 23% | Population Healthy Nuclei (%) [5]: 77% and 66% | Population Hoechst High Intensity Objects (%) [5]: 3% | Population Membrane Permeable-Phenotype (%) [5]: 3% and 10% | Population Mitochondria Different-Phenotype (%) [5]: 1% and 5% | Population Mitotic Cells (%) [5]: 19% and 35% | Population Normal (%) [5]: 96% | Population Pyknosed Nuclei (%) [5]: 5% and 9% | Population Tubulin-Different-Phenotype (%) [5]: 2% and 4% | Total Cell Count [5]: 388 and 213 | Population Apoptotic (%) [6]: 81% and 100% | Population Fragmented Nuclei (%) [6]: 19% and 17% | Population Healthy Nuclei (%) [6]: 66% and 78% | Population Hoechst High Intensity Objects (%) [6]: 5% and 1% | Population Membrane Permeable-Phenotype (%) [6]: 5% and 14% | Population Mitochondria Different-Phenotype (%) [6]: 4% and 6% | Population Mitotic Cells (%) [6]: 18% and 0% | Population Normal (%) [6]: 95% and 98% | Population Tubulin-Different-Phenotype (%) [6]: 3% and 8% | Total Cell Count [6]: 320 and 130

Cc1cc(=O)n(C)c2cc(N3C(=O)CC[C@H](NS(=O)(=O)CC(C)C)[C@H]3c3ccc(Cl)cc3)ccc12
Population Apoptotic (%) [1]: 87% and 63% | Population Fragmented Nuclei (%) [1]: 24% and 21% | Population Healthy Nuclei (%) [1]: 66% and 68% | Population Hoechst High Intensity Objects (%) [1]: 3% and 1% | Population Membrane Permeable-Phenotype (%) [1]: 3% and 2% | Population Mitochondria Different-Phenotype (%) [1]: 1% and 2% | Population Mitotic Cells (%) [1]: 12% and 36% | Population Normal (%) [1]: 96% and 98% | Population Pyknosed Nuclei (%) [1]: 9% and 10% | Population Tubulin-Different-Phenotype (%) [1]: 1% | Total Cell Count [1]: 263 and 110 | Population Apoptotic (%) [2]: 57% | Population Fragmented Nuclei (%) [2]: 21% and 16% | Population Healthy Nuclei (%) [2]: 55% and 60% | Population Hoechst High Intensity Objects (%) [2]: 5% and 3% | Population Membrane Permeable-Phenotype (%) [2]: 63% and 35% | Population Mitochondria Different-Phenotype (%) [2]: 44% and 68% | Population Mitotic Cells (%) [2]: 42% | Population Normal (%) [2]: 94% and 96% | Population Pyknosed Nuclei (%) [2]: 23% | Population Tubulin-Different-Phenotype (%) [2]: 65% and 60% | Total Cell Count [2]: 240 and 83 | Population Apoptotic (%) [3]: 74% and 82% | Population Fragmented Nuclei (%) [3]: 20% and 18% | Population Healthy Nuclei (%) [3]: 68% and 69% | Population Hoechst High Intensity Objects (%) [3]: 3% and 1% | Population Membrane Permeable-Phenotype (%) [3]: 6% and 9% | Population Mitochondria Different-Phenotype (%) [3]: 3% and 2% | Population Mitotic Cells (%) [3]: 25% and 17% | Population Normal (%) [3]: 96% and 98% | Population Pyknosed Nuclei (%) [3]: 11% | Population Tubulin-Different-Phenotype (%) [3]: 4% and 6% | Total Cell Count [3]: 322 and 146 | Population Apoptotic (%) [4]: 71% and 81% | Population Fragmented Nuclei (%) [4]: 20% and 26% | Population Healthy Nuclei (%) [4]: 56% and 62% | Population Hoechst High Intensity Objects (%) [4]: 5% and 2% | Population Membrane Permeable-Phenotype (%) [4]: 25% and 36% | Population Mitochondria Different-Phenotype (%) [4]: 40% and 59% | Population Mitotic Cells (%) [4]: 28% and 18% | Population Normal (%) [4]: 94% and 97% | Population Pyknosed Nuclei (%) [4]: 23% and 10% | Population Tubulin-Different-Phenotype (%) [4]: 28% and 50% | Total Cell Count [4]: 262 and 108 | Population Apoptotic (%) [5]: 77% and 95% | Population Fragmented Nuclei (%) [5]: 14% and 15% | Population Healthy Nuclei (%) [5]: 73% | Population Hoechst High Intensity Objects (%) [5]: 1% | Population Membrane Permeable-Phenotype (%) [5]: 4% and 6% | Population Mitochondria Different-Phenotype (%) [5]: 3% and 5% | Population Normal (%) [5]: 98% | Population Pyknosed Nuclei (%) [5]: 11% and 10% | Population Tubulin-Different-Phenotype (%) [5]: 2% and 4% | Total Cell Count [5]: 508 and 199 | Population Apoptotic (%) [6]: 84% and 71% | Population Fragmented Nuclei (%) [6]: 25% and 21% | Population Healthy Nuclei (%) [6]: 51% and 60% | Population Hoechst High Intensity Objects (%) [6]: 6% and 5% | Population Membrane Permeable-Phenotype (%) [6]: 15% and 30% | Population Mitochondria Different-Phenotype (%) [6]: 15% and 35% | Population Mitotic Cells (%) [6]: 15% and 28% | Population Normal (%) [6]: 93% and 94% | Population Pyknosed Nuclei (%) [6]: 22% and 18% | Population Tubulin-Different-Phenotype (%) [6]: 10% and 23% | Total Cell Count [6]: 331 and 120
